Assay results reported in ChEMBL document CHEMBL1148127, “Antimicrobial activities of a new schizozygane indoline alkaloid from Schizozygia coffaeoides and the revised structure of isoschizogaline” (2002).
Values after ≈ are worked out from the molar mass of the structure shown.

Columns and labels:
Format in all cases: functional
[1] = tested on: Nannizzia gypsea; assay: Antimicrobial activity against Microsporum gypseum NCPF 40 after 10 days by microdilution technique; conditions: 240 h
Method in brief: (§1)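 Dermatophytes were grown on Sabouraud's dextrose agar at 26 °C for 10 days. Fresh inocula were standardized to 10^4 CFU per 100 µL for broth microdilution against compound in DMSO (initial 500 µg/mL). Plates were kept at 26 °C for 10 days and inspected visually every day, and the MIC was recorded. Controls were ketoconazole and DMSO alone.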

[2] = tested on: Trichophyton interdigitale; assay: Antimicrobial activity against Trichophyton interdigitale EQ 4115 after 10 days by microdilution technique; conditions: 240 h; method in brief: as §1
[3] = tested on: Cladosporium herbarum; assay: Antimicrobial activity against Cladosporium herbarum after 10 days by microdilution technique; conditions: 240 h
Method in brief: (§2)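 These plant-pathogenic Cladosporium strains were cultured on potato dextrose agar at 26 °C for 10 days. Suspensions were standardized to 10^4 CFU per 100 µL and tested by microdilution against compound dissolved in DMSO (initial 500 µg/mL). Plates were held at 26 °C for 10 days with daily visual growth checks, and the MIC was recorded. Controls were ketoconazole and DMSO alone.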

[4] = tested on: Candida albicans; assay: Antimicrobial activity against Candida albicans after 24 hrs by microdilution technique
Method in brief: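 Yeast was cultured on Sabouraud's dextrose agar at 30 °C for 24 h. A fresh suspension was standardized to 10^4 CFU per 100 µL and added to microdilution wells holding compound in DMSO (initial 500 µg/mL). Plates were incubated at 30 °C for 24 h and checked visually for growth to give the MIC. Controls were ketoconazole and DMSO alone.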

[5] = tested on: Cladosporium cladosporioides; assay: Antimicrobial activity against Cladosporium cladosporioides IMI 299104 after 10 days by microdilution technique; conditions: 240 h; method in brief: as §2
[6] = tested on: Trichophyton tonsurans; assay: Antimicrobial activity against Trichophyton tonsurans EQ 4329 after 10 days by microdilution technique; conditions: 240 h; method in brief: as §1
[7] = tested on: Epidermophyton floccosum; assay: Antimicrobial activity against Epidermophyton floccosum after 10 days by microdilution technique; conditions: 240 h; method in brief: as §1
[8] = tested on: Trichophyton mentagrophytes; assay: Antimicrobial activity against Trichophyton mentagrophytes NCPF 224 after 10 days by microdilution technique; conditions: 240 h; method in brief: as §1
[9] = tested on: Staphylococcus aureus; assay: Antimicrobial activity against Staphylococcus aureus NCIMB 9515 after 24 hrs by microdilution technique
Method in brief: (§3)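 Bacteria were grown on nutrient agar at 37 °C for 24 h. Fresh suspensions were standardized to 10^5 CFU per 100 µL and added to microdilution wells. Compounds were dissolved in DMSO with an initial concentration of 500 µg/mL. Ampicillin served as the positive control, with a DMSO-alone check. Growth was read visually and the MIC recorded.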

[10] = tested on: Bacillus subtilis; assay: Antimicrobial activity against Bacillus subtilis NCTC 10073 after 24 hrs by microdilution technique; conditions: NCTC 10073, 24 h; method in brief: as §3
[11] = tested on: Pseudomonas aeruginosa; assay: Antimicrobial activity against Pseudomonas aeruginosa NCIMB 10421 after 24 hrs by microdilution technique; method in brief: as §3
[12] = tested on: Escherichia coli; assay: Antimicrobial activity against Escherichia coli NCTC 9002 after 24 hrs by microdilution technique; conditions: NCTC 9002, 24 h; method in brief: as §3

In the case of `CC(=O)N1CCN(c2ccc(OCC3COC(Cn4ccnc4)(c4ccc(Cl)cc4Cl)O3)cc2)CC1` (stereo not drawn) [KETOCONAZOLE], the MIC [1] was 6.25 µg/mL (≈ 11.8 µM), the MIC [2] was 25 µg/mL (≈ 47 µM) and the MIC [3] was 50 µg/mL (≈ 94.1 µM). For the same compound, the MIC [4] was 25 µg/mL (≈ 47 µM), the MIC [5] was 25 µg/mL (≈ 47 µM) and the MIC [6] was 50 µg/mL (≈ 94.1 µM). The MIC [7] was 25 µg/mL (≈ 47 µM) and the MIC [8] was 6.25 µg/mL (≈ 11.8 µM).
In the case of `CC1(C)S[C@@H]2[C@H](NC(=O)[C@H](N)c3ccccc3)C(=O)N2[C@H]1C(=O)O` [AMPICILLIN], the MIC [9] was 12.5 µg/mL (≈ 35.8 µM), the MIC [10] was 12.5 µg/mL (≈ 35.8 µM) and the MIC [11] was 25 µg/mL (≈ 71.5 µM). For the same compound, the MIC [12] was 20 µg/mL (≈ 57.2 µM).
`O=C1[C@H](O)[C@]23C=CCN4CC=C5c6cc7c(cc6N1[C@@]5(CC2)[C@@H]43)OCO7` gave an MIC [9] greater than 500 µg/mL, an MIC [1] of 1.95 µg/mL (≈ 5.57 µM) and an MIC [2] of less than 3.9 µg/mL. It also gave an MIC [3] of 15.6 µg/mL (≈ 44.5 µM), an MIC [4] of 7.8 µg/mL (≈ 22.3 µM) and an MIC [5] of 7.8 µg/mL (≈ 22.3 µM). The MIC [6] was 3.9 µg/mL (≈ 11.1 µM), the MIC [10] was greater than 500 µg/mL and the MIC [7] was greater than 1.95 µg/mL. For the same compound, the MIC [11] was greater than 500 µg/mL, the MIC [12] was 250 µg/mL (≈ 714 µM) and the MIC [8] was less than 1.95 µg/mL.
Compound `O=C1C[C@]23C=CCN4CC[C@H]5c6cc7c(cc6N1[C@@]5(CC2)[C@@H]43)OCO7` [SCHIZOZYGINE] has an MIC [9] greater than 500 µg/mL, an MIC [1] greater than 500 µg/mL and an MIC [2] greater than 500 µg/mL. For the same compound, the MIC [3] was greater than 500 µg/mL, the MIC [4] was greater than 500 µg/mL and the MIC [5] was greater than 500 µg/mL. The MIC [6] was greater than 500 µg/mL, the MIC [10] was greater than 500 µg/mL and the MIC [7] was greater than 500 µg/mL. It also gave an MIC [11] greater than 500 µg/mL, an MIC [12] greater than 500 µg/mL and an MIC [8] greater than 500 µg/mL.
With `COc1ccc2c(c1)N1C(=O)C[C@]34C=CCN5CC[C@@H]2[C@@H](CC3)[C@]514` [ISOSCHIZOGALINE] the MIC [9] was 125 µg/mL (≈ 388 µM), the MIC [1] was greater than 500 µg/mL and the MIC [2] was greater than 500 µg/mL. For the same compound, the MIC [3] was greater than 500 µg/mL, the MIC [4] was greater than 500 µg/mL and the MIC [5] was greater than 500 µg/mL. It also gave an MIC [6] greater than 500 µg/mL, an MIC [10] of 62.5 µg/mL (≈ 194 µM) and an MIC [7] greater than 500 µg/mL. The MIC [11] was greater than 500 µg/mL, the MIC [12] was greater than 500 µg/mL and the MIC [8] was greater than 500 µg/mL.
